In article PMC6471013 (Chemistry (Weinheim an Der Bergstrasse, Germany), 2018):
Like-named read-outs stand apart in the source and are kept apart here.

Key:
[1] = tested on: αvβ3‐expressing human renal cell carcinoma 786‐O cells; test: Cell antiproliferative assay, 96 h, with or without elastase; format: cell-based; conditions: 786-0, 96 h
Method in brief: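 786‐O renal carcinoma cells (αvβ3-positive) exposed to test compound for 96 h, with or without 50 nm elastase from human leukocytes. IC50 taken as the concentration giving 50 % inhibition of cell viability. Samples run in triplicate.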

[2] = target: Recombinant human integrin αvβ3 receptor (Homo sapiens, UniProt P05106+P06756); format: binding; conditions: competition with biotinylated vitronectin for the isolated αvβ3 receptor
Method in brief: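 Test compound competes with biotinylated vitronectin for binding to the αvβ3 receptor. IC50 is the concentration giving 50 % inhibition of vitronectin binding, estimated by curve fitting. Values are mean ± SD of duplicate determinations.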

Sequence of Recombinant human integrin αvβ3 receptor (P06756 31-992 limits assumed): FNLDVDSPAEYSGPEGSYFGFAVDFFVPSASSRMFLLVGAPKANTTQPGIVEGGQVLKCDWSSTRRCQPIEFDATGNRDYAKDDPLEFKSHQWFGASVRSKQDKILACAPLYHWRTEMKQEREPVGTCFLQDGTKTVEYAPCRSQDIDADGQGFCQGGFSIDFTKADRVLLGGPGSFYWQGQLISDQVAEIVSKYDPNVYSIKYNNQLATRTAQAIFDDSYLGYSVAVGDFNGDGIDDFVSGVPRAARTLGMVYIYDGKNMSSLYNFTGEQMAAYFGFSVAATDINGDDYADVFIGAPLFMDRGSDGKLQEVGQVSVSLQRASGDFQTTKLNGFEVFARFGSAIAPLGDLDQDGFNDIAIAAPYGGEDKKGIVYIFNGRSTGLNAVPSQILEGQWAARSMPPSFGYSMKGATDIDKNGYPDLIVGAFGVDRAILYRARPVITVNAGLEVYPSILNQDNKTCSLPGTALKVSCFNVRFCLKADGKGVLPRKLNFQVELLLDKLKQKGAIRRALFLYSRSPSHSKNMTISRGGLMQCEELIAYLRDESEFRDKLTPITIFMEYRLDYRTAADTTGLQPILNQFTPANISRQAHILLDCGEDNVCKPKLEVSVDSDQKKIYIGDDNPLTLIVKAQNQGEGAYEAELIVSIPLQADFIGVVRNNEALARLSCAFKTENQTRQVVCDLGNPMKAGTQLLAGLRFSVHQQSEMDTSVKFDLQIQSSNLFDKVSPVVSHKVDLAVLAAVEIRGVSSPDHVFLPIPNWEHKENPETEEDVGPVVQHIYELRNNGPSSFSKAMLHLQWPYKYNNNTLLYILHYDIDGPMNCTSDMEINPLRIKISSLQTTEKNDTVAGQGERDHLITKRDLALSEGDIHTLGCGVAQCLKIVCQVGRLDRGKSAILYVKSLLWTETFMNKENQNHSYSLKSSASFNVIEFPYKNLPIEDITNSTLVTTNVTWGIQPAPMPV
Sequence of Recombinant human integrin αvβ3 receptor (P05106 27-718 limits assumed): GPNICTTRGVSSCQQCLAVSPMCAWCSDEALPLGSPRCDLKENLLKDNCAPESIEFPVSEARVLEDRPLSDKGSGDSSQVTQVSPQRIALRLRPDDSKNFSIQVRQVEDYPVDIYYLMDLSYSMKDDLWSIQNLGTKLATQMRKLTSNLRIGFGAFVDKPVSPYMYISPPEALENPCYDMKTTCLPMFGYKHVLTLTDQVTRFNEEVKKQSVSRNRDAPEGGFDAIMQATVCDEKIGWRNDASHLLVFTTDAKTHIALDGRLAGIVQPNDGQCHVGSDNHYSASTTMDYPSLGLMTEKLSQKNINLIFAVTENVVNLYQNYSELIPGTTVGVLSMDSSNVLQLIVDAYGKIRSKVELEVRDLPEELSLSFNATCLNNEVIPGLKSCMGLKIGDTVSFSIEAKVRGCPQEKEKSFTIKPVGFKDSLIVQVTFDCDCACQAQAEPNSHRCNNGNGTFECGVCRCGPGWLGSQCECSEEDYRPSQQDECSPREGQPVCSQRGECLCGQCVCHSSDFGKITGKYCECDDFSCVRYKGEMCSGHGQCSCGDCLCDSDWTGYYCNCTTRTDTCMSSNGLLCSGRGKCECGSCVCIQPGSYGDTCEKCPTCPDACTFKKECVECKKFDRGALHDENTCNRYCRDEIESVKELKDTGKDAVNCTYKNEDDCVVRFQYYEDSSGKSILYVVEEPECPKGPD

IC50 ([1]; read-out: IC50, added elastase NO)	IC50 ([1]; read-out: IC50, added elastase YES)	αvβ3 integrin binding IC50, in words [2]	Structure (SMILES)
35.8 ± 16.7 nM	29.5 ± 7.6 nM	–	CC(=O)O[C@H]1C(=O)[C@@]2(C)[C@H]([C@H](OC(=O)c3ccccc3)[C@]3(O)C[C@H](OC(=O)[C@H](O)[C@@H](NC(=O)c4ccccc4)c4ccccc4)C(C)=C1C3(C)C)[C@]1(OC(C)=O)CO[C@@H]1C[C@@H]2O [compound 12, Paclitaxel]
–	–	low‐nanomolar	CN1C(=CC=CC=CC2=[N+](CCCCCC(=O)NCc3ccc(CN4C(=O)[C@@H]5CC(=O)N[C@@H](CCCNC(=N)N)C(=O)NCC(=O)N[C@@H](CC(=O)O)C(=O)NC[C@@H]4C(=O)N5)cc3)c3ccc(S(=O)(=O)[O-])cc3C2(C)C)C(C)(C)c2cc(S(=O)(=O)O)ccc21 [compound 2, cyclo(DKP‐RGD)‐sCy5]
–	–	micromolar	N=C(N)NCCC[C@@H]1NC(=O)C[C@@H]2NC(=O)[C@@H](CNC(=O)[C@H](CC(=O)O)NC(=O)CCNC1=O)N(Cc1ccccc1)C2=O [compound 3, cyclo(DKP‐RβAD)]
